# Data taken from ChEMBL document CHEMBL1142086, “Flavonoid dimers as bivalent modulators for pentamidine and sodium stiboglucanate resistance in leishmania” (Antimicrob Agents Chemother, 2007).
# pEC50, pIC50: −log10 of the molar value. Calls of active or inactive are those of the source. Unless noted, the calls are words filed in the database; no cut-off is given here.
# Assays:
# [1] = Resistance reversal as >50% reduction in pentamidine IC50 in drug-resistant Leishmania enriettii LePentR50 by MTS assay; type: functional
# How it was run: (§1)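 Promastigotes seeded at 10^5 cells/well and incubated 72 h at 27°C with serial concentrations of SSG (L. donovani) or pentamidine (L. enriettii LePentR50), each with 6 μM modulator or DMSO solvent control. Survival read by MTS/PMS at 490 nm after 4 h. […] Triplicates per concentration.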
# [2] = Resistance reversal as >50% reduction in pentamidine IC50 in wild-type Leishmania enriettii by MTS assay; type: functional
# How it was run: (§2)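 L. enriettii promastigotes are wild type, LeMDR1−/− (no drug in culture) or LeV160 (maintained in 160 μg/ml vinblastine). Seeded at 10^5 cells/well with graded pentamidine plus 6 μM modulator for 72 h at 27°C. MTS read-out at 490 nm gives the pentamidine IC50. Three independent experiments in triplicate.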
# [3] = Resistance reversal as >50% reduction in SSG IC50 in drug-resistant Leishmania donovani Ld39 by MTS assay; type: functional; how it was run: as §1
# [4] = Resistance reversal as >50% reduction in SSG IC50 in drug-resistant Leishmania donovani Ld2001 by MTS assay; type: functional; how it was run: as §1
# [5] = Resistance reversal as >50% reduction in SSG IC50 in wild-type Leishmania donovani LdAG83 by MTS assay; type: functional; how it was run: as §1
# Leishmania enriettii [6] = assay: Cytotoxicity against pentamidine-resistant Leishmania enriettii LePentR50 by MTS assay; type: organism-based
# How it was run: (§3)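 Promastigotes in Schneider's Drosophila medium (pH 6.9) with 10% heat-inactivated FCS, 4 mM glutamine and gentamicin at 27°C. Seeded at 10^5 cells/well, exposed to a range of modulator concentrations (up to 200 μM) for 72 h at 27°C. MTS/PMS added, 4 h colour development, OD 490 nm. Survival expressed relative to untreated wells; ≥2 independent experiments in triplicate.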
# Leishmania donovani [7] = assay: Cytotoxicity against wild-type Leishmania donovani LdAG83 by MTS assay; type: organism-based; conditions: AG83; how it was run: as §3
# Leishmania donovani [8] = assay: Cytotoxicity against SSG-resistant Leishmania donovani Ld39 by MTS assay; type: organism-based; how it was run: as §3
# Leishmania enriettii [9] = assay: Increase of pentamidine accumulation in drug-resistant Leishmania enriettii LePentR50 promastigotes at 15 uM after 3 hrs; type: functional, organism-based
# How it was run: (§4)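 4-day-old LePentR50 promastigotes (2 × 10^8 cells/ml, 1 ml) incubated with 0.84 mM pentamidine plus modulator (0, 15, 30, 60 μM) for 3 h at 27°C in the dark. Cells washed with cold PBS and lysed in 75% acetonitrile by freeze-thaw. Pentamidine quantified by ion-pair C18 HPLC at 265 nm against a standard curve and expressed per mg protein. Triplicates, repeated twice.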
# Leishmania enriettii [10] = assay: Increase of pentamidine accumulation in drug-resistant Leishmania enriettii LePentR50 promastigotes at 30 uM after 3 hrs; type: functional, organism-based; how it was run: as §4
# Leishmania enriettii [11] = assay: Increase of pentamidine accumulation in drug-resistant Leishmania enriettii LePentR50 promastigotes at 60 uM after 3 hrs; type: functional, organism-based; how it was run: as §4
# Leishmania enriettii [12] = assay: Cytotoxicity against drug-resistant Leishmania enriettii LePentR50 at 60 uM after 3 hrs; type: organism-based; conditions: in vitro
# Leishmania donovani [13] = assay: Increase of SSG accumulation in drug-resistant Leishmania donovani Ld39 at 30 uM relative to LdAG83 cells; type: functional, organism-based
# How it was run: (§5)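 Axenic amastigotes made by shifting 4-day promastigotes into supplemented M199 at 37°C for 24 h. 1 ml (2 × 10^8 cells/ml) incubated with 0.05 mM SSG plus modulator (0, 30, 60 μM) for 3 h at 37°C. After PBS washes, cells digested in nitric acid. Total Sb measured by ICP-MS (m/z 121/123, In internal standard), in nmol/mg protein. Expressed as % of LdAG83; triplicates, two experiments.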
# Leishmania donovani [14] = assay: Increase of SSG accumulation in drug-resistant Leishmania donovani Ld2001 at 30 uM relative to LdAG83 cells; type: functional, organism-based; how it was run: as §5
# Leishmania donovani [15] = assay: Increase of SSG accumulation in drug-resistant Leishmania donovani Ld39 at 60 uM relative to LdAG83 cells; type: functional, organism-based; how it was run: as §5
# Leishmania donovani [16] = assay: Increase of SSG accumulation in drug-resistant Leishmania donovani Ld2001 at 60 uM relative to LdAG83 cells; type: functional, organism-based; how it was run: as §5
# Leishmania donovani [17] = assay: Cytotoxicity against wild-type Leishmania donovani at 60 uM after 3 hrs; type: organism-based; conditions: in vitro
# [18] = Effect on modulating SSG-resistance of Leishmania donovani Ld39 promastigotes assessed as reversal of resistance at 6 uM after 72 hrs by MTS; type: functional
# How it was run: (§6)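 Ld39 or LdAG83 promastigotes seeded at 10^5 cells/well with serial SSG dilutions plus modulator (0, 1, 2, 4, 6 μM) for 72 h at 27°C. SSG concentrations differ between the two strains. Percentage survivors by MTS. Triplicate points, three separate experiments.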
# [19] = Effect on modulating drug-resistance of wild type SSG-sensitive Leishmania donovani LdAG83 promastigotes assessed as reversal of resistance at 6 uM after 72 hrs by MTS; type: functional; how it was run: as §6
# [20] = Effect on modulating pentamidine-resistance of Leishmania enriettii LePentR50 assessed as decrease in survival after 72 hrs by MTS; type: functional
# How it was run: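 LePentR50 promastigotes seeded at 10^5 cells/well, exposed 72 h at 27°C to graded modulator alone or with 60 μg/ml pentamidine. MTS survival as percentage of untreated. […] Triplicates, three repeats.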
# [21] = Toxicity against pentamidine-resistance Leishmania enriettii LePentR50 upto 6 uM
# [22] = Resistance reversal as >50% reduction in pentamidine IC50 in Leishmania enriettii LeMDR1-/- by MTS assay; type: functional; how it was run: as §2
# [23] = Resistance reversal as >50% reduction in pentamidine IC50 in Leishmania enriettii LeV160 overexpressing LeMDR1 by MTS assay; type: functional; how it was run: as §2
compound,measurement,setting,value
O=c1cc(-c2ccc(OCCOCCOCCOCCOc3ccc(-c4cc(=O)c5c(O)cc(O)cc5o4)cc3)cc2)oc2cc(O)cc(O)c12,Resistance reversal,[1],Active
same,Resistance reversal,[2],Active
same,Resistance reversal,[3],Active
same,Resistance reversal,[4],Active
same,Resistance reversal,[5],inactive
same,pIC50,Leishmania enriettii [6],< 3.70
same,pIC50,Leishmania donovani [7],5.15
same,pIC50,Leishmania donovani [8],5.00
same,Drug uptake,Leishmania enriettii [9],2.95 µM
same,Drug uptake,Leishmania enriettii [10],4.69 µM
same,Drug uptake,Leishmania enriettii [11],26.6 µM
same,Activity,Leishmania enriettii [12],Not Active
same,Drug uptake,Leishmania donovani [13],74%
same,Drug uptake,Leishmania donovani [14],83%
same,Drug uptake,Leishmania donovani [15],90%
same,Drug uptake,Leishmania donovani [16],69%
same,Activity,Leishmania donovani [17],Not Active
same,Resistance reversal,[18],Dose-dependent effect
same,Resistance reversal,[19],inactive
same,pEC50,[20],6.03
same,Toxicity,[21],Not Toxic
same,Resistance reversal,[22],Active
same,Resistance reversal,[23],Active
O=c1cc(-c2ccc(OCCOCCOCCOCCOCCOCCOCCOCCOCCOCCOc3ccc(-c4cc(=O)c5c(O)cc(O)cc5o4)cc3)cc2)oc2cc(O)cc(O)c12,pIC50,Leishmania donovani [7],< 3.70
same,pIC50,Leishmania donovani [8],< 3.70
O=c1cc(-c2ccc(OCCOc3ccc(-c4cc(=O)c5c(O)cc(O)cc5o4)cc3)cc2)oc2cc(O)cc(O)c12,pIC50,Leishmania donovani [7],4.02
O=c1cc(-c2ccc(OCCOCCOCCOCCOCCOCCOCCOCCOCCOc3ccc(-c4cc(=O)c5c(O)cc(O)cc5o4)cc3)cc2)oc2cc(O)cc(O)c12,pIC50,Leishmania donovani [7],5.00
same,pIC50,Leishmania donovani [8],4.85
O=c1cc(-c2ccc(OCCOCCOCCOCCOCCOc3ccc(-c4cc(=O)c5c(O)cc(O)cc5o4)cc3)cc2)oc2cc(O)cc(O)c12,pIC50,Leishmania enriettii [6],4.15
same,pIC50,Leishmania donovani [7],4.52
same,pIC50,Leishmania donovani [8],4.38
O=c1cc(-c2ccc(OCCOCCOCCO)cc2)oc2cc(O)cc(O)c12,pIC50,Leishmania enriettii [6],< 3.70
same,pIC50,Leishmania donovani [7],< 3.70
same,pIC50,Leishmania donovani [8],< 3.70
O=c1cc(-c2ccc(O)cc2)oc2cc(O)cc(O)c12 [APIGENIN],pIC50,Leishmania enriettii [6],4.26
same,pIC50,Leishmania donovani [7],4.49
same,pIC50,Leishmania donovani [8],4.37
O=c1cc(-c2ccc(OCCOCCOCCOCCOCCOCCOCCOCCOc3ccc(-c4cc(=O)c5c(O)cc(O)cc5o4)cc3)cc2)oc2cc(O)cc(O)c12,pIC50,Leishmania donovani [7],4.92
same,pIC50,Leishmania donovani [8],4.85
O=c1cc(-c2ccc(OCCOCCOCCOCCOCCOCCOc3ccc(-c4cc(=O)c5c(O)cc(O)cc5o4)cc3)cc2)oc2cc(O)cc(O)c12,pIC50,Leishmania enriettii [6],4.40
same,pIC50,Leishmania donovani [7],4.96
same,pIC50,Leishmania donovani [8],4.89
O=c1cc(-c2ccc(OCCOCCOCCOc3ccc(-c4cc(=O)c5c(O)cc(O)cc5o4)cc3)cc2)oc2cc(O)cc(O)c12,Resistance reversal,[1],Active
same,Resistance reversal,[3],Active
same,Resistance reversal,[4],Active
same,Resistance reversal,[5],inactive
same,pIC50,Leishmania donovani [7],5.10
same,pIC50,Leishmania donovani [8],4.96
same,Resistance reversal,[18],Dose-dependent effect
same,pEC50,[20],5.73
same,Resistance reversal,[22],Active
same,Resistance reversal,[23],Active
O=c1cc(-c2ccc(OCCOCCOCCOCCOCCOCCOCCOCCOCCOCCOCCOCCOCCOc3ccc(-c4cc(=O)c5c(O)cc(O)cc5o4)cc3)cc2)oc2cc(O)cc(O)c12,pIC50,Leishmania donovani [7],4.30
same,pIC50,Leishmania donovani [8],4.22
